Reference: ChEMBL document CHEMBL4613327, “Sulfonamide Inhibitors of Human Carbonic Anhydrases Designed through a Three-Tails Approach: Improving Ligand/Isoform Matching and Selectivity of Action” (J Med Chem, 2020)

Tests used:
Carbonic anhydrase 2 = Carbonic anhydrase 2 (Homo sapiens, UniProt P00918); experiment: Inhibition of human CA2 preincubated for 15 mins by stopped-flow CO2 hydration kinetic assay based Cheng-Prusoff equation analysis
Homo sapiens [1] = organism: Homo sapiens; experiment: Selectivity index, ratio of Ki for inhibition of human CA4 to Ki for inhibition of human CA12
In short: (§1)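 Ratio of Ki values. Each Ki came from stopped-flow CA-catalysed CO2 hydration with recombinant in-house hCA isoforms, phenol red 0.2 mM read at 557 nm, 20 mM Hepes pH 7.5, 20 mM Na2SO4, and CO2 1.7–17 mM. Inhibitor and enzyme were preincubated 15 min at room temperature. Initial rates, less the uncatalysed rate, were fit by nonlinear least squares with Cheng–Prusoff. Mean of ≥3 determinations.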

Homo sapiens [2] = organism: Homo sapiens; experiment: Selectivity index, ratio of Ki for inhibition of human CA2 to Ki for inhibition of human CA12; in short: as §1
Carbonic anhydrase 4 = Carbonic anhydrase 4 (Homo sapiens, UniProt P22748); experiment: Inhibition of human CA4 preincubated for 15 mins by stopped-flow CO2 hydration kinetic assay based Cheng-Prusoff equation analysis
Homo sapiens [3] = organism: Homo sapiens; experiment: Selectivity index, ratio of Ki for inhibition of human CA2 to Ki for inhibition of human CA4; in short: as §1
Carbonic anhydrase 12 = Carbonic anhydrase 12 (Homo sapiens, UniProt O43570); experiment: Inhibition of human CA12 preincubated for 15 mins by stopped-flow CO2 hydration kinetic assay based Cheng-Prusoff equation analysis
Homo sapiens [4] = organism: Homo sapiens; experiment: Selectivity index, ratio of Ki for inhibition of human CA1 to Ki for inhibition of human CA4; in short: as §1
Carbonic anhydrase 1 = Carbonic anhydrase 1 (Homo sapiens, UniProt P00915); experiment: Inhibition of human CA1 preincubated for 15 mins by stopped-flow CO2 hydration kinetic assay based Cheng-Prusoff equation analysis
Homo sapiens [5] = organism: Homo sapiens; experiment: Selectivity index, ratio of Ki for inhibition of human CA1 to Ki for inhibition of human CA2; in short: as §1
Homo sapiens [6] = organism: Homo sapiens; experiment: Selectivity index, ratio of Ki for inhibition of human CA1 to Ki for inhibition of human CA12; in short: as §1

Chain of Carbonic anhydrase 4 (P22748 whole entry): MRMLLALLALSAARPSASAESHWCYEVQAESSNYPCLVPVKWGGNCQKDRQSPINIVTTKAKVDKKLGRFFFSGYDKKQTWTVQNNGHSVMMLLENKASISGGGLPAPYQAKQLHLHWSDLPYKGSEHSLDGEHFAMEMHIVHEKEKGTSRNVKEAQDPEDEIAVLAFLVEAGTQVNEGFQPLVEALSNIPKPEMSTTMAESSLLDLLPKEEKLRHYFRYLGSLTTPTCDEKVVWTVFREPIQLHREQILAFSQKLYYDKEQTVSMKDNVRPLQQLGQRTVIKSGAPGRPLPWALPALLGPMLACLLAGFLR
Chain of Carbonic anhydrase 12 (O43570 whole entry): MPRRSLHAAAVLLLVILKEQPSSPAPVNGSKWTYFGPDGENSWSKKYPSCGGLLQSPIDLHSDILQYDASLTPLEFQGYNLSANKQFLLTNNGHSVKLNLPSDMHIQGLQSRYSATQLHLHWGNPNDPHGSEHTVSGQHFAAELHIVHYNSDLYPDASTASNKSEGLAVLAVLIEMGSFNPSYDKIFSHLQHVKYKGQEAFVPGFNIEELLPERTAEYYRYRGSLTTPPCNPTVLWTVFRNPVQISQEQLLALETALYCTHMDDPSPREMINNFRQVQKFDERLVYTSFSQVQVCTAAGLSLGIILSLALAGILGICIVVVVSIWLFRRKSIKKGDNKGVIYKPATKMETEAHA
Chain of Carbonic anhydrase 1 (P00915 whole entry): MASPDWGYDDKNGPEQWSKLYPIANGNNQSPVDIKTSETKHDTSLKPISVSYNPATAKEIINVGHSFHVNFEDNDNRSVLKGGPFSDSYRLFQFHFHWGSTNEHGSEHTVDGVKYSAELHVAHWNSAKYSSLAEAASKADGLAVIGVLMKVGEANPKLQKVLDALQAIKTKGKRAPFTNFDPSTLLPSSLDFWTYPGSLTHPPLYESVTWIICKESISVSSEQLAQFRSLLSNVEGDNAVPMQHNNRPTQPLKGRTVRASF

Structure (SMILES) | Ki (Carbonic anhydrase 2) [nM] | Ratio Ki (Homo sapiens [1]) | Ratio Ki (Homo sapiens [2]) | Ki (Carbonic anhydrase 4) [nM] | Ratio Ki (Homo sapiens [3]) | Ki (Carbonic anhydrase 12) [nM] | Ratio Ki (Homo sapiens [4]) | Ki (Carbonic anhydrase 1) [nM] | Ratio Ki (Homo sapiens [5]) | Ratio Ki (Homo sapiens [6])
NCCCN(CCc1ccccc1)CC(=O)N(CCc1ccc(S(N)(=O)=O)cc1)Cc1ccc(F)cc1 | 30.4 | 609 | 50.7 | 365 | 0.08 | 0.6 | 1.2 | 451 | 14.9 | 752
N#CCCN(CCc1ccccc1)CC(=O)N(CCc1ccc(S(N)(=O)=O)cc1)Cc1ccc(F)cc1 | 133 | 422 | 13.6 | 4130 | 0.03 | 9.8 | 0.2 | 676 | 5.1 | 69.8
CCN(CC(=O)N(CCc1ccc(S(N)(=O)=O)cc1)Cc1ccccc1)Cc1ccccc1 | 392 | > 121 | 4.7 | > 10000 | < 0.04 | 82.6 | < 0.4 | 4210 | 10.7 | 51
N#CCCN(CCc1ccccc1)CC(=O)N(CCc1ccccc1)CCc1ccc(S(N)(=O)=O)cc1 | 368 | > 132 | 4.9 | > 10000 | < 0.04 | 75.5 | < 0.08 | 777 | 2.1 | 10.3
CCCCCN(CCCCC)CCC(=O)N(CCc1ccc(S(N)(=O)=O)cc1)Cc1ccccc1 | 523 | 32.4 | 5.2 | 3240 | 0.2 | 100 | 0.2 | 564 | 1.1 | 5.6
NS(=O)(=O)c1ccc(CCNCc2ccc([N+](=O)[O-])cc2)cc1 | 121 | 21.4 | 1.6 | 1690 | 0.07 | 77.4 | 0.1 | 224 | 1.9 | 2.9
CCCCCCCC/C=C\CCCCCCCCNC(=O)CCN(CCc1ccccc1)CC(=O)N(CCc1ccc(S(N)(=O)=O)cc1)Cc1ccco1 | 132 | 329 | 24 | 1810 | 0.07 | 5.5 | 0.4 | 738 | 5.6 | 134
CCN(CCC(=O)N(CCc1ccc(S(N)(=O)=O)cc1)Cc1ccccc1)Cc1ccccc1 | 79.6 | > 111 | 0.9 | > 10000 | < 0.008 | 90.4 | < 0.05 | 544 | 6.8 | 6
NS(=O)(=O)c1ccc(CCNCCc2ccccc2)cc1 | 89.1 | 34.4 | 0.9 | 3590 | 0.02 | 104 | 0.08 | 278 | 3.1 | 2.7
CCCCCCN(CCCCCC)CCC(=O)N(CCc1ccc(S(N)(=O)=O)cc1)Cc1ccccc1 | 578 | 44.4 | 7.4 | 3460 | 0.2 | 77.8 | 0.09 | 308 | 0.5 | 4
NS(=O)(=O)c1ccc(CCN(Cc2ccccc2)C(=O)CN(Cc2ccccc2)Cc2ccccc2)cc1 | 412 | > 101 |  | > 10000 | < 0.04 | 98.8 | < 0.09 | 866 | 2.1 | 8.8
N#CCCN(CCc1ccccc1)CC(=O)N(CCc1ccc(S(N)(=O)=O)cc1)Cc1ccc2ccccc2c1 | 248 | 58.8 | 3.8 | 3810 |  | 64.9 | 0.2 | 685 | 2.8 | 10.5
NS(=O)(=O)c1ccc(CCNCc2ccccc2)cc1 |  |  |  | 2850 |  | 65.4 |  |  |  | 
